From PubChem
Hits are enriched below; roughly 3.2% of the tested compounds scored in any of these assays.
OX1R antag-1 – blocks the human orexin 1 receptor; O43613; CHO/OX1R cells, Fluo-8 calcium fluorescence, orexin A; inhibition, % at 5 µM; actives 0.43% (n = 330,000); AID 434989;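 active means inhibition above its plate's threshold, mean inhibition of all tested compounds on the plate plus 3 SD, cut at about 37% in these data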;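 further: 0% = orexin A challenge wells and 100% = SB-334867-A antagonist wells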
Target sequence (O43613 whole entry, looked up): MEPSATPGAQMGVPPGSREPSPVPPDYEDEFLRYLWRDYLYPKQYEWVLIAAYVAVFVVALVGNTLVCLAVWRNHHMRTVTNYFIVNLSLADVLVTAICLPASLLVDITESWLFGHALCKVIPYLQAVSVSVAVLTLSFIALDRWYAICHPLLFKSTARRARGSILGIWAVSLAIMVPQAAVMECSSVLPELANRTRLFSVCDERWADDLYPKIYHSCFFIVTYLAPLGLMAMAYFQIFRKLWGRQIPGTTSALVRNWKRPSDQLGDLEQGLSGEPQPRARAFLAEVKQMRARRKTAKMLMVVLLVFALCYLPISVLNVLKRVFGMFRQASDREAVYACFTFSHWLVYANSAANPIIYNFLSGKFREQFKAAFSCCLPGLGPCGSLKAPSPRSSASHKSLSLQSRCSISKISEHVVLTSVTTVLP
CHO parental Ca – counter-screen: ATP calcium response change in parental CHO cells. parental CHO-K1, ATP-induced calcium, Fluo-8 fluorescence. inhibition, % at 5.6 µM. actives 0.63% (n = 330,000);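 active means inhibition above that plate's mean sample inhibition plus 3 SD, cut at about 26% in these data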;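 further: 0% = ATP-challenged DMSO wells and 100% = DMSO wells without ATP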
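Test system: parental CHO cells; detection: calcium-sensitive Fluo-8 fluorescence; evaluation: percent inhibition of calcium signal; also added: ATP as calcium-mobilizing challenge; repeats: one well per compound; control set: ATP-challenged DMSO wells low, unchallenged DMSO wells high; compound: single nominal dose of 5.6 µM per compound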
zfTRPN1 agonist – activates the zebrafish TRPN1 channel; actives 0.18% (n = 220,000); AID 1424; activation, % at 3 µM; HEK293 zebrafish TRPN1-YFP, Fluo-8 calcium fluorescence; 100% = response to 87 µM carbachol;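 active means activation above its plate's cutoff, the mean activation of test wells on that plate plus 3 SD, cut at about 19% in these data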;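 further: 0% = DMSO alone and 100% = 87 µM carbachol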
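Assay system: Zebrafish TRPN1-YFP in HEK293 cells | Incubation: Dye loading 1 h at 37 °C, then 30 min room temperature | Measured by: Kinetic Fluo-8 fluorescence, ex 470-495, em 515-575 nm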
OX1R antag-2 – OX1R (human) antagonism | O43613 | OX1R-expressing cells, FRET antagonist read-out | inhibition, % at 6.6 µM | AID 485270 | actives 1.8% (n = 330,000); in the data active means inhibition mostly above about 38%, no sharp cut-off; inactive means mostly below about 40%;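 further: 0% = agonist challenge alone and 100% = reference antagonist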
TRPML3 ag – agonists of human TRPML3 channel | Q8TDD5 | HEK293 TRPML3-YFP, Fluo-8 calcium fluorescence; 100% = the carbachol control signal | activation, % at 3 µM | actives 0.29% (n = 220,000);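 active means activation above its plate's cutoff, the mean activation of the plate's test wells plus 3 SD, cut at about 12% in these data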;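 further: 0% = DMSO only wells and 100% = carbachol wells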
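Test system: HEK293 cells stably carrying human TRPML3-YFP; Doses: single dose, 3 µM final nominal compound, 0.3% DMSO final; Schedule: dye loading 1 h 37 °C then 30 min ambient, 125 s read; Technique: Fluo-8 calcium fluorescence; Benchmarks: high control carbachol 87 µM, low control DMSO.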
GPR7 antag – human neuropeptides B/W receptor 1 antagonism. P48145. GPR7-expressing cells, fluorescence antagonist assay. inhibition, % at 4.4 µM. actives 1.1% (n = 290,000); in the data active means inhibition above about 16%, passing the limit was not always enough;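 further: cells stimulated with the agonist NPW; 0% = agonist with vehicle and 100% = vehicle without agonist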
* = called active by the depositor.

CC(=O)c1sc2nc(C)c3c(c2c1N)CCCC3 was read as OX1R antag-1 -32, CHO parental Ca -18, zfTRPN1 agonist 0, OX1R antag-2 50*, TRPML3 ag 0 and GPR7 antag -13.
COC(=O)CC1C(=O)NCCN1C(=O)CSc1nc2ccc([N+](=O)[O-])cc2s1 (centres undefined) was read as OX1R antag-1 -11, CHO parental Ca -10, zfTRPN1 agonist 1, OX1R antag-2 71*, TRPML3 ag 0 and GPR7 antag -13.
For O=C(CSc1nnc(-c2ccccc2Cl)n1Cc1ccco1)Nc1ccc2c(c1)OCCO2 the results were OX1R antag-1 -21, CHO parental Ca -19, zfTRPN1 agonist -1, OX1R antag-2 71*, TRPML3 ag -1 and GPR7 antag -8.
`O=C(Nc1ccc([N+](=O)[O-])cn1)c1ccc(Br)o1` gave OX1R antag-1 -5, CHO parental Ca -10, zfTRPN1 agonist 2, OX1R antag-2 64*, TRPML3 ag 1 and GPR7 antag -2.
`O=C(CSc1nncs1)Nc1ccc(S(=O)(=O)N2CCCC2)cc1` gave OX1R antag-1 -9, CHO parental Ca -1, zfTRPN1 agonist 0, OX1R antag-2 10, TRPML3 ag 0 and GPR7 antag -6.
COc1ccc(N2CCN(C(=O)c3cc4c(s3)CCCCC4)CC2)cc1 was read as OX1R antag-1 -27, CHO parental Ca -21 and OX1R antag-2 2.
Screening Cc1ccc(C(=O)Nc2ccc3nccnc3c2)cc1 returned OX1R antag-1 -17, CHO parental Ca -22, zfTRPN1 agonist 1, OX1R antag-2 46, TRPML3 ag 0 and GPR7 antag 14.
CCOc1ccc(C(CCc2ccccc2)NC(=O)c2ccccc2OC)cc1OCC (centres undefined) was read as OX1R antag-1 47*, CHO parental Ca 24, zfTRPN1 agonist 1, OX1R antag-2 14, TRPML3 ag 1 and GPR7 antag 2.
For O=S(=O)(c1ccc(Cl)cc1)N1CCN(C2CCN(Cc3ccccc3)CC2)CC1 the results were OX1R antag-1 -34, CHO parental Ca -14, zfTRPN1 agonist 0, OX1R antag-2 9, TRPML3 ag 0 and GPR7 antag 0.
COc1cccc(-c2nc(CS(=O)(=O)CC(=O)Nc3ccccc3Cl)c(C)o2)c1 was read as OX1R antag-1 5, CHO parental Ca -19, OX1R antag-2 51* and GPR7 antag -4.
`Cn1c(N)c(C(=O)COC(=O)Cc2ccsc2)c(=O)n(C)c1=O` gave OX1R antag-1 0, CHO parental Ca -8, zfTRPN1 agonist 1, OX1R antag-2 0, TRPML3 ag 0 and GPR7 antag 20*.
`COc1ccc(OC)c(N2C(=NC(=O)C3CCCCC3)SC3CS(=O)(=O)CC32)c1` (centres undefined) gave OX1R antag-1 -9, CHO parental Ca -15, OX1R antag-2 3 and GPR7 antag 4.
For Oc1ccc(Br)cc1C=Nc1ccc2c3c(cccc13)CC2 the results were OX1R antag-1 56*, CHO parental Ca 42*, zfTRPN1 agonist 8, OX1R antag-2 6, TRPML3 ag 3 and GPR7 antag 5.
CC[C@]12c3[nH]c4cc(-c5ccco5)ccc4c3CCN1C(=O)[C@@H](CC(=O)NCCC1=CCCCC1)C[C@@H]2C(=O)N1CCN(C(=O)c2ccco2)CC1 was read as OX1R antag-1 45, CHO parental Ca -21 and OX1R antag-2 43*.
`COC(=O)Cn1c(=O)c2c(nc3n2CC(C)CN3CCc2ccccc2)n(C)c1=O` (centres undefined) gave GPR7 antag 3.
Cc1cccc(-c2noc(CNS(=O)(=O)c3ccccc3)n2)c1 was read as OX1R antag-1 -7, CHO parental Ca 4, OX1R antag-2 11 and GPR7 antag 2.
Screening CCOc1cc(/C=C2\C(=O)NN(c3ccccc3)C2=O)cc([N+](=O)[O-])c1O returned OX1R antag-1 -8, CHO parental Ca -6, zfTRPN1 agonist 0, OX1R antag-2 11, TRPML3 ag 0 and GPR7 antag -3.
Screening O=C(N/N=C/c1c(O)ccc2ccccc12)c1ccc[n+](CCO)c1 returned OX1R antag-1 -6, CHO parental Ca 0, zfTRPN1 agonist 1, OX1R antag-2 57*, TRPML3 ag 0 and GPR7 antag -1.
Screening O=Nc1c(O)n(Cc2cccc(Cl)c2)c2ccccc12 returned OX1R antag-1 6, CHO parental Ca 61*, zfTRPN1 agonist -1, OX1R antag-2 19, TRPML3 ag -1 and GPR7 antag -14.
